NPY Y1 blocker – NPY-Y1 receptor antagonists, primary screen, cell-based | Neuropeptide Y receptor type 1 (Homo sapiens), P25929 | HEK293-CNG Y1 cells, membrane potential fluorescence; NPY at EC95, then isoproterenol | inhibition, % at 3.6 µM | actives 1% (n = 200,000);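 active means inhibition above the campaign mean inhibition of all tested compounds plus 3 SD, cut at about 20% in these data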
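Material: Y1- and CNG-channel-expressing HEK293 cells / Probe or stimulus: NPY 25 nM then isoproterenol 1 µM plus Ro 20-1724 25 µM / Doses: 3.6 µM single dose, DMSO 0.4% / Schedule: compound incubation 1 h at room temperature, readout 45 min post-stimulation / Signal: membrane potential fluorescence / Benchmarks: isoproterenol-only wells as full block versus NPY-plus-isoproterenol wells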
NPY-Y2 antag – NPY-Y2 receptor antagonists, primary screen, cell-based; NPY-Y2 expressing cells, antagonist mode; Neuropeptide Y receptor type 2 (Homo sapiens), P49146; inhibition, % at 2.7 µM; actives 0.99% (n = 140,000); AID 793, 2007; in the data active means inhibition above about 17%
KCC2 mod – KCC2 cotransporter modulators, thallium flux, primary screen, cell-based, HEK293 KCC2, FluoZin-2 fluorescence, MLSMR | B-score of Tl+ flux slope (higher = more flux/activation; lower = inhibition) at 10 µM | actives 2.2% (n = 190,000) | KCC2 cells, thallium flux FluoZin-2 fluorescence | AID 1456, 2008 | Solute carrier family 12 member 5 (Homo sapiens), Q9H2X9;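 active means thallium flux slope and its plate-corrected score both differing from the plate sample mean at a set confidence after two filtering rounds, in either direction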;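 further: slope of fluorescence scaled to starting intensity during 10 to 20 s after thallium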
Furin inh – human furin inhibitors, primary screen, biochemical, fluorescence intensity; inhibition, % at 20 µM or 30 µM; P09958; purified furin, fluorogenic substrate cleavage; actives 0.061% (n = 220,000); AID 463115, 2010; in the data active means inhibition above about 25%
Target sequence (P09958 108-714 limits assumed): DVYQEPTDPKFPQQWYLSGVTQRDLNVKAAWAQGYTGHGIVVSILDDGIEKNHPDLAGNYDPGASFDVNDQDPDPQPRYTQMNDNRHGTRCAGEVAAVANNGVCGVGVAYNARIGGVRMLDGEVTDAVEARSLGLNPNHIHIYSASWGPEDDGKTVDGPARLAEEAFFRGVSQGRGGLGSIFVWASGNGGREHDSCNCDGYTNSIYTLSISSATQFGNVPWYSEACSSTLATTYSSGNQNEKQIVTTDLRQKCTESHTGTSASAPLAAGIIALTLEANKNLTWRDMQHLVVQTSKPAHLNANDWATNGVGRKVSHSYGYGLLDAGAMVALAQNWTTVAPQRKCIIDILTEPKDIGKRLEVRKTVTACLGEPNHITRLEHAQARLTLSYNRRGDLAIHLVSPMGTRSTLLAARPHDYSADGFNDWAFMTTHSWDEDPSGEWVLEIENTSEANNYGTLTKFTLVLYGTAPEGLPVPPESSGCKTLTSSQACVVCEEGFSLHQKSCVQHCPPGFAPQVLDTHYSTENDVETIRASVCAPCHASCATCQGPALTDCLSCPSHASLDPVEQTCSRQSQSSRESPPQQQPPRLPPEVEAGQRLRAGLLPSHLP
NPY1 pot ag – NPY-Y1 receptor potentiators or agonists, primary screen, cell-based. activation, % at 3.6 µM. NPY-Y1 expressing cells, potentiator/agonist activation. actives 0.37% (n = 220,000); in the data active means activation above about 33%, passing the limit was not always enough;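 further: cells stimulated with NPY at EC10 then isoproterenol at EC100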
NPY-Y2 PAM-ag – NPY-Y2 potentiators or agonists, primary screen, cell-based. actives 0.45% (n = 220,000). activation, % at 3.6 µM. cells expressing NPY-Y2, potentiator/agonist read-out. Neuropeptide Y receptor type 2 (Homo sapiens), P49146; in the data active means activation above about 27%;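 further: cells stimulated with NPY near EC25 plus isoproterenol at EC100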
KCC2 sec1 – KCC2 modulators in sodium-free buffer, confirmation, cell-based, HEK293 KCC2, thallium flux, secondary assay; normalised thallium flux (F/F0 slope) at 10 µM; actives 15% (n = 3,700); shares compounds with KCC2 mod; FluoZin2 fluorescence; hits give high values;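 active means thallium flux slope above the same plate's solvent-only control mean plus 3 SD; inconclusive means the two replicate wells disagree; inactive means no significant difference from solvent-only control wells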
KCC2 bumet counter – thallium flux persisting under bumetanide in KCC2 cells, confirmation, counter-screen for KCC2 modulator project, cell-based, HEK293 KCC2, FluoZin2, secondary assay 3. shares compounds with KCC2 mod. HEK293-KCC2 + bumetanide/ouabain; hits give high values. actives 49% (n = 3,700). normalized thallium flux at 10 µM;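 active means thallium entry rate above the same plate's blocked-transporter control wells by more than 3 SD; inconclusive means the two repeat wells disagree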;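 further: raw slope of fluorescence over initial fluorescence between 10 and 20 s after thallium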
KCC2 secondary2 – KCC2 modulators without ouabain present, confirmation, cell-based, HEK293 KCC2, thallium flux, FluoZin2, secondary assay 2. thallium flux FluoZin2 fluorescence; actives lie on both sides; F/F0 rise rate, 10–20 s post-thallium. normalized thallium flux at 10 µM. shares compounds with KCC2 mod. actives 23% (n = 3,700);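 active means thallium flux slope more than 3 SD above or below the plate's solvent-only control mean, mostly below; inconclusive means the two repeat wells disagreed; inactive means no significant shift from solvent-only controls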
HEK293 Tl flux – thallium flux modulation in parental HEK cells, confirmation, counter-screen for KCC2 modulator project, cell-based, counterscreen 1. shares compounds with KCC2 mod. HEK293 parental cells, thallium flux FluoZin2, ouabain; baseline-ratio fluorescence slope, 10–20 s after thallium. thallium flux rate (normalised fluorescence) at 10 µM. actives 46% (n = 3,700). AID 1716, 2009;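 active means thallium flux rate significantly above the same plate's solvent-only control wells, beyond their mean plus 3 SD; inconclusive means the two replicate wells gave conflicting results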
KCC2 retest ouab – KCC2 inhibitors and activators, ouabain retest, confirmation, HEK-KCC2 cells; shares compounds with KCC2 mod; HEK293-KCC2, thallium flux FluoZin2 fluorescence; bidirectional: low = inhibitor, high = activator; raw Tl+ flux slope (below DMSO = inhibition, above = activation) at 10 µM; actives 48% (n = 3,700); AID 1717, 2009;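 active means thallium flux slope beyond 3 SD from same-plate DMSO control mean in most replicates, usually higher, sometimes lower; inconclusive means repeat tests gave conflicting results; inactive means no significant difference from controls in most replicates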;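 further: slope of initial-normalized fluorescence between seconds 10 and 20 after thallium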
HEK counter2 – native HEK Tl+ uptake effects, second counter-screen – HEK cells, counterscreen 2, counter-screen for KCC2 modulator project, confirmation; shares compounds with KCC2 mod; HEK293 parental, thallium flux FluoZin-2 fluorescence slope; thallium flux slope at 10 µM; actives 33% (n = 3,700);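 active means thallium flux slope above the same plate's solvent-control mean plus 3 SD in both duplicate wells; inconclusive means duplicate wells that disagreed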;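 further: run without ouabain in cells lacking the KCC2 cotransporter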
Hits are given with their value. This is a sample that favours compounds with a hit; in the whole collection about 3.7% have one here.

CCOC(=O)c1c(N/N=C/c2ccncc2)n[nH]c1C was read as NPY Y1 blocker inactive, NPY-Y2 antag inactive, KCC2 mod 18, Furin inh inactive, NPY1 pot ag inactive, NPY-Y2 PAM-ag inactive, KCC2 sec1 inactive, KCC2 bumet counter inactive, KCC2 secondary2 inactive, HEK293 Tl flux inconclusive, KCC2 retest ouab inactive and HEK counter2 inactive.
`COc1cc(C(=O)NNC(=S)NCc2ccco2)cc(OC)c1OC` gave NPY Y1 blocker inactive, KCC2 mod inactive, Furin inh inactive, NPY1 pot ag inactive and NPY-Y2 PAM-ag inactive.
For C/C(=N\S(=O)(=O)c1ccc(C)cc1)NC(=S)Nc1ccccc1 the results were NPY Y1 blocker inactive, KCC2 mod inactive, Furin inh inactive, NPY1 pot ag inactive and NPY-Y2 PAM-ag inactive.
Screening Cc1c(NS(=O)(=O)c2cccs2)cccc1-c1nc2cccnc2s1 returned KCC2 mod inactive, Furin inh inactive, NPY1 pot ag inactive and NPY-Y2 PAM-ag inactive.
`Oc1ccc2cc(Br)ccc2c1CN1CCCC1` gave NPY Y1 blocker inactive, KCC2 mod inactive, Furin inh inactive, NPY1 pot ag inactive and NPY-Y2 PAM-ag inactive.
`CC(OC(=O)c1cc2sccc2n1C)C(=O)NCCc1ccccc1` (stereo unspecified) gave NPY Y1 blocker inactive, NPY-Y2 antag inactive, KCC2 mod -5.61, Furin inh inactive, NPY1 pot ag inactive, NPY-Y2 PAM-ag inactive, KCC2 sec1 inactive, KCC2 bumet counter inconclusive, KCC2 secondary2 inconclusive, HEK293 Tl flux inactive, KCC2 retest ouab 0.0139 and HEK counter2 inactive.
For COc1ccc(NC2=NCC(Cc3ccc(Br)cc3)S2)cc1 (stereo unspecified) the results were NPY Y1 blocker inactive, NPY-Y2 antag inactive, Furin inh inactive, NPY1 pot ag inactive and NPY-Y2 PAM-ag inactive.
CCCC1=C(C(=O)OCC)C(c2sccc2C)n2ncnc2N1 (stereo unspecified) was read as KCC2 mod inactive, Furin inh inactive, NPY1 pot ag inactive and NPY-Y2 PAM-ag inactive.
Screening Fc1ccc(-n2ncc3c(SCc4cccnc4)ncnc32)cc1 returned NPY Y1 blocker inactive, KCC2 mod 21, Furin inh inactive, NPY1 pot ag inactive, NPY-Y2 PAM-ag inactive, KCC2 sec1 inactive, KCC2 bumet counter 0.026, KCC2 secondary2 inconclusive, HEK293 Tl flux 0.029, KCC2 retest ouab 0.031 and HEK counter2 0.023.
O=C(c1cc(COc2ccc(F)cc2Cl)on1)N1CCC(OCc2cccnc2)CC1 was read as NPY Y1 blocker inactive, Furin inh inactive, NPY1 pot ag inactive, NPY-Y2 PAM-ag inactive, KCC2 sec1 inactive, KCC2 bumet counter inactive, KCC2 secondary2 inactive, HEK293 Tl flux inactive, KCC2 retest ouab 0.03 and HEK counter2 inactive.
Screening Cc1cc(C=C2C(=O)c3ccccc3C2=O)c(C)n1-c1cccc(C(=O)O)c1 returned NPY Y1 blocker inactive, KCC2 mod -5.4, Furin inh inactive, NPY1 pot ag inactive, NPY-Y2 PAM-ag inactive, KCC2 sec1 inactive, KCC2 bumet counter inconclusive, KCC2 secondary2 0.02, HEK293 Tl flux 0.0056, KCC2 retest ouab 0.01 and HEK counter2 inactive.
`CCOc1ccc(N(C(C)C(=O)Nc2ccc(OC)cc2)S(C)(=O)=O)cc1` (stereo unspecified) gave NPY Y1 blocker inactive, NPY-Y2 antag inactive, KCC2 mod -5, Furin inh inactive, NPY1 pot ag inactive, NPY-Y2 PAM-ag inactive, KCC2 sec1 inactive, KCC2 bumet counter inactive, KCC2 secondary2 inactive, HEK293 Tl flux inactive, KCC2 retest ouab inactive and HEK counter2 inactive.
`Cc1c(C#N)c2ccccc2n1CC(=O)N1CCc2ccccc2C1` gave NPY Y1 blocker inactive, NPY-Y2 antag inactive, KCC2 mod inactive, Furin inh inactive, NPY1 pot ag inactive and NPY-Y2 PAM-ag inactive.
Screening COc1cc(Cl)c(C)cc1NC(=O)CN(C)Cc1cccc(OC)c1OC returned NPY Y1 blocker inactive, KCC2 mod -3.6, Furin inh inactive, NPY1 pot ag inactive, NPY-Y2 PAM-ag inactive, KCC2 sec1 inactive, KCC2 bumet counter inactive, KCC2 secondary2 inactive, HEK293 Tl flux 0.0061, KCC2 retest ouab inactive and HEK counter2 inconclusive.
Screening O=C(Cc1ccccc1)N/N=C/c1ccccc1Cl returned NPY Y1 blocker inactive, NPY-Y2 antag inactive, KCC2 mod inactive, Furin inh inactive, NPY1 pot ag inactive and NPY-Y2 PAM-ag inactive.
Screening Cc1cccc(N2C(=O)CC(Sc3nc(-c4ccccc4)c4cc(Cl)ccc4n3)C2=O)c1 (stereo unspecified) returned NPY Y1 blocker inactive, NPY-Y2 antag inactive, Furin inh inactive, NPY1 pot ag inactive and NPY-Y2 PAM-ag inactive.
Screening CCOc1ccc(-c2nnc3sc(-c4ccccc4OC)nn23)cc1 returned NPY Y1 blocker inactive, NPY-Y2 antag inactive, KCC2 mod inactive, Furin inh inactive, NPY1 pot ag inactive and NPY-Y2 PAM-ag inactive.

Screens deposited in PubChem BioAssay by several laboratories.
